According to ChEMBL document CHEMBL4819040, “Limonoids from Guarea guidonia and Cedrela odorata: Heat Shock Protein 90 (Hsp90) Modulator Properties of Chisomicine D” (J Nat Prod, 2021):
Activity calls are given as the source filed them. The rule behind the calls is not given here.

Assays:
[1] = biological target: T1, Heat shock protein HSP 90-alpha (Homo sapiens, UniProt P07900); assay: Binding affinity to recombinant human HSP90alpha by surface plasmon resonance analysis
[2] = biological target: T1, Heat shock protein HSP 90-alpha; assay: Effect on HSP90alpha in human U-937 cells assessed as JNK p54 protein level at 10 uM after 48 hrs by Western blot analysis (reference value: 2.45); type: cell-based; conditions: filed as modulator
Outline: (§1)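 U937 cells (RPMI 1640, 10% FBS, 37 °C, 5% CO2) treated 48 h at 10, 20 or 30 μM, DMSO vehicle ≤0.3%. RIPA lysates, Bradford protein assay, SDS-PAGE, nitrocellulose, HRP secondary with ECL detection. GAPDH loading control, densitometry normalized. Run in duplicate.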

[3] = biological target: T1, Heat shock protein HSP 90-alpha; assay: Effect on HSP90alpha in human U-937 cells assessed as JNK p46 protein level at 20 uM after 48 hrs by Western blot analysis (reference value: 1.22); type: cell-based; conditions: filed as modulator; outline: as §1
[4] = biological target: T1, Heat shock protein HSP 90-alpha; assay: Effect on HSP90alpha in human U-937 cells assessed as ERK2 protein level at 10 uM after 48 hrs by Western blot analysis (reference value: 0.69); type: cell-based; conditions: filed as modulator; outline: as §1
U-937 [5] = assay: Induction of cell cycle arrest in human U937 cells assessed as CDC2 protein expression at 20 uM by Western blotting analysis (reference value: 1.22); type: functional
Outline: (§2)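 U937 cells given vehicle (DMSO) or 10 or 20 μM. RIPA whole-cell lysates (protease/phosphatase inhibitors) resolved by SDS-PAGE, blotted to nitrocellulose, ECL detection. Targets: pro-caspase 3/caspase 3 or p-CDC2 (p34)/CDC2. Densitometry normalized. Duplicate experiments.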

[6] = biological target: T1, Heat shock protein HSP 90-alpha; assay: Effect on HSP90alpha in human U-937 cells assessed as ERK2 protein level at 20 uM after 48 hrs by Western blot analysis (reference value: 0.69); type: cell-based; conditions: filed as modulator; outline: as §1
[7] = biological target: T1, Heat shock protein HSP 90-alpha; assay: Effect on HSP90alpha in human U-937 cells assessed as HSP90 protein level at 20 uM after 48 hrs by Western blot analysis (reference value: 1.12); type: cell-based; conditions: filed as modulator; outline: as §1
U-937 [8] = assay: Induction of cell cycle arrest in human U937 cells assessed as CDC2 protein expression at 10 uM by Western blotting analysis (reference value: 1.22); type: functional; outline: as §2
[9] = biological target: T1, Heat shock protein HSP 90-alpha; assay: Effect on HSP90alpha in human U-937 cells assessed as HSP90 protein level at 30 uM after 48 hrs by Western blot analysis (reference value: 1.12); type: cell-based; conditions: filed as modulator; outline: as §1
[10] = biological target: T1, Heat shock protein HSP 90-alpha; assay: Effect on HSP90alpha in human U-937 cells assessed as p-ERK2 protein level at 10 uM after 48 hrs by Western blot analysis (reference value: 1.67); type: cell-based; conditions: filed as modulator; outline: as §1
U-937 [11] = assay: Induction of cell cycle arrest in human U937 cells assessed as phosphorylated CDC2 expression at 10 uM by Western blotting analysis (reference value: 1.07); type: functional; outline: as §2
[12] = biological target: T1, Heat shock protein HSP 90-alpha; assay: Effect on HSP90alpha in human U-937 cells assessed as HSP70 protein level at 10 uM after 48 hrs by Western blot analysis (reference value: 0.83); type: cell-based; conditions: filed as modulator; outline: as §1
[13] = biological target: T1, Heat shock protein HSP 90-alpha; assay: Inhibition of HSP90alpha (unknown origin) at 10 to 20 uM; conditions: dose 10-20 µM
[14] = biological target: T1, Heat shock protein HSP 90-alpha; assay: Effect on HSP90alpha in human U-937 cells assessed as p-JNK p46 protein level at 20 uM after 48 hrs by Western blot analysis (reference value: 1.06); type: cell-based; conditions: filed as modulator; outline: as §1
U-937 [15] = assay: Induction of cell cycle arrest in human U937 cells assessed as phosphorylated CDC2 expression at 20 uM by Western blotting analysis (reference value: 1.07); type: functional; outline: as §2
[16] = biological target: T1, Heat shock protein HSP 90-alpha; assay: Effect on HSP90alpha in human U-937 cells assessed as HSP90 protein level at 10 uM after 48 hrs by Western blot analysis (reference value: 1.12); type: cell-based; conditions: filed as modulator; outline: as §1
U-937 [17] = assay: Induction of apoptosis in human U-937 cells assessed as early apoptotic cells at 20 uM after 48 hrs by AnnexinV-FITC/propidium iodide staining based flow cytometry (reference value: 4.90 %); type: functional
U-937 [18] = assay: Induction of cell cycle arrest in human U937 cells assessed as decrease in cells at S phase at 20 uM incubated for 48 hrs PI staining based flow cytometric analysis (reference value: 23.6 %); type: functional; parameters: scale not given: the % may be the effect or the level left
[19] = biological target: T1, Heat shock protein HSP 90-alpha; assay: Effect on HSP90alpha in human U-937 cells assessed as HSP70 protein level at 30 uM after 48 hrs by Western blot analysis (reference value: 0.83); type: cell-based; conditions: filed as modulator; outline: as §1
[20] = biological target: T1, Heat shock protein HSP 90-alpha; assay: Effect on HSP90alpha in human U-937 cells assessed as JNK p46 protein level at 30 uM after 48 hrs by Western blot analysis (reference value: 1.22); type: cell-based; conditions: filed as modulator; outline: as §1
[21] = biological target: T1, Heat shock protein HSP 90-alpha; assay: Effect on HSP90alpha in human U-937 cells assessed as p-JNK p46 protein level at 10 uM after 48 hrs by Western blot analysis (reference value: 1.06); type: cell-based; conditions: filed as modulator; outline: as §1
U-937 [22] = assay: Induction of apoptosis in human U-937 cells assessed as viable cells at 20 uM after 48 hrs by AnnexinV-FITC/propidium iodide staining based flow cytometry (reference value: 82.7 %); type: functional; conditions: read-out: Activity
U-937 [23] = assay: Induction of cell cycle arrest in human U937 cells assessed as increase in cells at G2 phase at 20 uM incubated for 48 hrs PI staining based flow cytometric analysis (reference value: 11.1 %); type: functional
[24] = biological target: T1, Heat shock protein HSP 90-alpha; assay: Effect on HSP90alpha in human U-937 cells assessed as ERK2 protein level at 30 uM after 48 hrs by Western blot analysis (reference value: 0.69); type: cell-based; conditions: filed as modulator; outline: as §1
U-937 [25] = assay: Induction of apoptosis in human U-937 cells assessed as late apoptotic cells at 20 uM after 48 hrs by AnnexinV-FITC/propidium iodide staining based flow cytometry (reference value: 12.4 %); type: functional
U-937 [26] = assay: Induction of cell cycle arrest in human U937 cells assessed as G1 phase cells at 20 uM incubated for 48 hrs PI staining based flow cytometric analysis (reference value: 60.8 %); type: functional
[27] = biological target: T1, Heat shock protein HSP 90-alpha; assay: Effect on HSP90alpha in human U-937 cells assessed as HSP70 protein level at 20 uM after 48 hrs by Western blot analysis (reference value: 0.83); type: cell-based; conditions: filed as modulator; outline: as §1
[28] = biological target: T1, Heat shock protein HSP 90-alpha; assay: Effect on HSP90alpha in human U-937 cells assessed as JNK p46 protein level at 10 uM after 48 hrs by Western blot analysis (reference value: 1.22); type: cell-based; conditions: filed as modulator; outline: as §1
U-937 [29] = assay: Induction of apoptosis in human U-937 cells assessed as necrotic cells at 20 uM after 48 hrs by AnnexinV-FITC/propidium iodide staining based flow cytometry (reference value: 0 %); type: functional
U-937 [30] = assay: Induction of apoptosis in human U-937 cells assessed as cleavage of pro-caspase at 20 uM by Western blotting analysis; type: functional, cell-based; outline: as §2
[31] = biological target: T1, Heat shock protein HSP 90-alpha; assay: Effect on HSP90alpha in human U-937 cells assessed as p-JNK p54 protein level at 10 uM after 48 hrs by Western blot analysis (reference value: 2.22); type: cell-based; conditions: filed as modulator; outline: as §1
[32] = Cytotoxicity against human PBMC cells assessed as cell viability after 48 hrs by MTT assay; type: cell-based
Outline: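 PBMCs isolated from healthy-donor buffy coats on Ficoll-Hypaque gradients, exposed to 30 μM or DMSO for 48 h. Viability read by MTT (absorbance 550 nm). Technical triplicates, repeated twice.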

[33] = biological target: T1, Heat shock protein HSP 90-alpha; assay: Effect on HSP90alpha in human U-937 cells assessed as p-JNK p46 protein level at 30 uM after 48 hrs by Western blot analysis (reference value: 1.06); type: cell-based; conditions: filed as modulator; outline: as §1

With CC(=O)O[C@H]1C[C@@]2(C)[C@H](C3=CC(=O)O[C@@H]3O)OC(=O)[C@H]3O[C@]32[C@@]2(C)[C@H]1[C@@]1(C)[C@@H](OC(C)=O)CC(=O)OC(C)(C)[C@@H]1C[C@H]2OC(C)=O the Kd [1] was “Not Active”.
For CC(=O)O[C@H]1CC(=O)OC(C)(C)[C@@H]2C[C@@H](OC(C)=O)[C@@]3(C)C4=CC[C@@H](C(O)(CO)CCO)[C@]4(C)CC[C@@H]3[C@@]12C (stereo partly specified), the Kd [1] was “Not Active”.
In the case of COC(=O)C[C@H]1C(C)(C)[C@H](OC(=O)C(O)C(C)C)[C@@H]2C=C3C4CC(=O)O[C@@H](c5ccoc5)[C@]4(C)CC[C@@H]3[C@@]1(C)C2=O (stereo partly specified), the Kd [1] is reported as “Not Active”.
For C=C(C)C(=O)O[C@@H]1/C=C\[C@]2(O)C3=CC(=O)O[C@@H](c4ccoc4)[C@]3(C)CC[C@]2(O)[C@]2(C)C(=O)C[C@@]1(C)[C@@H]2CC(=O)OC, the Kd [1] was “Not Active”.
In the case of CC(=O)O[C@H]1C[C@@]2(C)[C@H](C3=CC(=O)O[C@@H]3O)OC(=O)[C@H]3O[C@]32[C@@]2(C)[C@H]1[C@@]1(C)C=CC(=O)OC(C)(C)[C@@H]1C[C@H]2OC(C)=O, the Kd [1] is reported as “Not Active”.
In the case of CC(=O)O[C@H]1C[C@@]2(C)[C@H](c3ccoc3)OC(=O)[C@H]3O[C@]32[C@@]2(C)[C@H]1[C@@]1(C)[C@@H](OC(C)=O)CC(=O)OC(C)(C)[C@@H]1C[C@H]2OC(C)=O, the Kd [1] is reported as “Not Active”.
For COC(=O)C[C@H](OC(C)=O)[C@]1(C)[C@H]2[C@@H](OC(C)=O)C[C@@]3(C)[C@H](c4ccoc4)OC(=O)[C@H]4O[C@]43[C@]2(C)[C@H](OC(C)=O)C[C@H]1C(C)(C)O, the Kd [1] was “Not Active”.
In the case of C/C=C(\C)C(=O)O[C@@H]1/C=C\C2=C3CC(=O)O[C@@H](c4ccoc4)[C@]3(C)CC[C@]2(O)[C@]2(C)C(=O)C[C@@]1(C)[C@@H]2CC(=O)OC (relative stereo), the Kd [1] is reported as “Not Active”.
C/C=C(\C)C(=O)O[C@@H]1/C=C\[C@]2(O)C3=CC(=O)O[C@@H](c4ccoc4)[C@]3(C)CC[C@]2(O)[C@]2(C)C(=O)C[C@@]1(C)[C@@H]2CC(=O)OC (relative stereo) gave a fold change (FC) [2] of 1.18, a fold change (FC) [3] of 0.92 and a fold change (FC) [4] of 1.17. The “fold change (FC)” value (U-937 [5]) was 0.58, the fold change (FC) [6] was 1.17 and the fold change (FC) [7] was 0.82. The “fold change (FC)” value (U-937 [8]) was 1.18, the fold change (FC) [9] was 0.93 and the fold change (FC) [10] was 2.12. The “fold change (FC)” value (U-937 [11]) was 0.84, the fold change (FC) [12] was 1.3 and the inhibition [13] was “inactive”. The fold change (FC) [14] was 1.01, the “fold change (FC)” value (U-937 [15]) was 1.09 and the fold change (FC) [16] was 1.21. It also gave an Activity (U-937 [17]) of 8.62%, an Activity (U-937 [18]) of 12.3% and a fold change (FC) [19] of 1. The fold change (FC) [20] was 0.65, the fold change (FC) [21] was 0.97 and the viability at 20 µM (U-937 [22]) was 63.1%. The Activity (U-937 [23]) was 16.7%, the fold change (FC) [24] was 1.03 and the Activity (U-937 [25]) was 28.3%. For the same molecule, the Activity (U-937 [26]) was 53.1%, the fold change (FC) [27] was 0.91 and the fold change (FC) [28] was 1.13. For the same molecule, the Activity (U-937 [29]) was 0%, the Activity (U-937 [30]) was “Active” and the fold change (FC) [31] was 1.45. The Activity [32] was “Non-Toxic” and the fold change (FC) [33] was 0.95.
For COC(=O)C[C@H]1C(C)(C)[C@H](O)[C@@H]2CC3=C4CC(=O)O[C@@H](c5ccoc5)[C@]4(C)CC[C@@H]3[C@@]1(C)C2=O [PROCERANOLIDE], the Kd [1] was “Not Active”.
